# Runt-CBFb FRET – blocks binding of human RUNX1 Runt domain to CBFb; Q01196+Q13951; Cerulean-Runt/Venus-CBFb FRET ratio 530/480, 1 h; inhibition, % at 20 µM; 0.46% of 220,000 active; AID 1496;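 active = inhibition over about 50% at 20 µM in the single-dose screen, limit read from the data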;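 note: 0% = DMSO wells and 100% = excess unlabeled CBFb competitor control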
#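 test system = Cerulean-Runt domain fusion protein, energy donor | probe or stimulus = Venus-CBFb binding partner, 100 nM | incubation = two 1 h room-temperature incubations shielded from light | detection = fluorescence energy transfer, 422 nm excitation, 530/480 nm emission | measure = loss of energy transfer signal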
# RanGTP-Impb inh – inhibitors of RanGTP-importin-beta interaction, primary screen, biochemical, FRET, CFP-Ran, YFP-importin-beta, homogeneous. cell-free CFP-Ran/YFP-importin-beta FRET ratio. inhibition, % (no concentration beside the values). 1.1% of 300,000 active;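 active = more than half of the replicate wells show a fall in the fluorescence ratio signal beyond about 16%, limit read from the data, passing the limit was not always enough; inconclusive = exactly half of the replicate wells pass the set limit; inactive = fewer than half of replicates pass the limit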;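 note: 0% = DMSO wells and 100% = Ran loaded with GDP instead of GTP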
# MEX-5 binding – C. elegans MEX-5 TCR-2 RNA binding activity; Q9XUB2; 0.38% of 300,000 active; MEX-5/FITC-TCR2 RNA binding, fluorescence polarization; active compounds read low; activity score (negative = inhibition of binding), % at 10 µM;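 active = inhibition past about -25% in most replicates, and total fluorescence under double the plate's negative control median, limit read from the data; inconclusive = replicates evenly split on the limit, or fluorescence at least double controls; inactive = too little inhibition in most replicates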;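 note: 0% = DMSO and -100% = 5 µM competing unlabeled TCR2 RNA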
# Target sequence (Q9XUB2 whole entry, looked up): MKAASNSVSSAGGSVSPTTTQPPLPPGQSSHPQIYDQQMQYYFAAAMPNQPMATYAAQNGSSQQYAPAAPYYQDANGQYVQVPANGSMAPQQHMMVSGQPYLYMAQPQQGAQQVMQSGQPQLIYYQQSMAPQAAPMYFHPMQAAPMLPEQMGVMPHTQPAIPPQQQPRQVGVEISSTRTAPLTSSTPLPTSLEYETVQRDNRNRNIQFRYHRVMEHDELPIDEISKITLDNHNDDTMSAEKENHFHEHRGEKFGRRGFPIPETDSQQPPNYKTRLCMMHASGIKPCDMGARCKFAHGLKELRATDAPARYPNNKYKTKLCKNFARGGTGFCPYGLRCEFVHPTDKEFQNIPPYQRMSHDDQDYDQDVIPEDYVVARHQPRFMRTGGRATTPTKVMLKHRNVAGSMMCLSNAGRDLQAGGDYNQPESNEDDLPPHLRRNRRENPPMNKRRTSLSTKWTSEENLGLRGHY
# KLK7 zymogen act – proKLK7 (human) activation, primary screen | purified proKLK7, EDANS-DABCYL substrate fluorescence; 100% is mature enzyme control, 0% vehicle | P49862 | activation, % at 7 µM | 0.9% of 370,000 active | AID 652039;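 active = activation above the mean of all tested compounds plus 3 SD, computed per campaign excluding outliers beyond control limits, cut at about 13% in these data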
# Runt-SMMHC FRET – inhibitors of human RUNX1 Runt domain binding to CBFb-SMMHC; Q01196+Q13951; inhibition, % at 20 µM; AID 1434; Cerulean-Runt/Venus-CBFb-SMMHC FRET ratio 530/480, 1 h; 0.74% of 220,000 active;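 active = mean inhibition across duplicate retests at 20 µM reaching about 50%, limit read from the data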;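 note: 0% = DMSO wells and 100% = wells with excess untagged CBFb-SMMHC; inhibitors lower the FRET ratio by blocking Runt binding to CBFb-SMMHC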
# Numbers without * were called inactive; ? = inconclusive; / = no result given. The list is not random: actives were taken first. Their share in the collection is about 2.1%.
SMILES,Runt-CBFb FRET,RanGTP-Impb inh,MEX-5 binding,KLK7 zymogen act,Runt-SMMHC FRET
CC1=NN(C(C#N)c2ccccc2C)C(C)(C)C1 (configuration not stated),75*,2,1,0,2
OCCOc1ccc(C2=NCCO2)cc1,1,-4,-50*,-1,2
Cc1ccccc1Nc1cc2ccccc2c(=O)[nH]1,-3,17*,-22,/,-32
Cc1cccc(/C=C(\C(=O)C(=O)O)c2ccc3ccccc3n2)c1,24,29*,?,-7,73*
O=[N+]([O-])c1ccc(NCCCN2CCC(C(O)(c3ccccc3)c3ccccc3)CC2)cc1,/,/,/,0,/
COc1ccc(C(=O)c2sc3nc(-c4ccccc4)ccc3c2N)cc1,-78,/,-3,/,-22
COC(=O)c1ccc(-c2sc3nc(N4CCOCC4)c4c(c3c2N)CC(C)(C)OC4)o1,-2,24*,2,-2,-24
Cc1nc2ccc(NC(=O)c3ccc(Cl)s3)cc2s1,2,2,2,13*,0
COCCCn1c(C(=O)N2CC(C)OC(C)C2)cc2c(=O)n3cccc(C)c3nc21 (configuration not stated),/,2,0,/,/
Cc1cc(C)c(C)c(S(=O)(=O)NCC(=O)Nc2ccc(F)cc2)c1C,/,5,3,0,/
Cn1c(NNC(=O)c2c(F)cccc2F)cc(=O)n(C)c1=O,11,9,-5,0,6
O=C(NNc1cc(N2CCOCC2)nc(N2CCOCC2)n1)c1ccc(Cl)c(Cl)c1,1,134*,-5,0,3
O=C1c2ccccc2NC(c2ccc(F)cc2)N1Cc1ccccc1 (configuration not stated),/,-1,0,5,/
Cc1cnn(-c2ccccc2)c1NC(=O)COCc1ccccc1,/,/,/,0,/
COc1ccc(CNC(=O)COc2ccc([N+](=O)[O-])cc2)cc1,0,37*,0,1,-2
CCc1c(C(C)O)oc2ccc3c(C)cc(=O)oc3c12 (configuration not stated),/,6,1,2,2
CCCn1nc(NC(=O)c2cccs2)c2cc3cc(OC)ccc3nc21,63*,106*,-2,0,63*
CN1CCN(c2ncnc3c2[nH]c2ccc(F)cc23)CC1,1,3,2,20*,3
Cc1onc(-c2ccccc2)c1C(=O)/C=C/N(C)C,0,17*,1,-1,-1
Nc1cccc2cc(-c3ccccc3)oc12,/,/,/,-1,/
CC(=O)OCc1nc2ccccc2s1,0,?,-1,0,1
CCC12CCCN3CCc4c(n(c5ccccc45)C(O)(C(=O)OC)C1)C32 (configuration not stated),22,114*,-13,2,0
CC(C)C[C@@H]1CC2=C(C(=O)OC(C)(C)O2)[C@H](c2ccc(Cl)cc2)O1,/,/,/,0,/
Cc1noc(C)c1COc1ccc(C(=O)N2CCC(C(N)=O)CC2)cc1,/,/,/,0,/
CN(C)S(=O)(=O)c1ccc(C(=O)/C=C/c2cccnc2)cc1,/,3,1,0,/
SMILES,Runt-CBFb FRET,RanGTP-Impb inh,MEX-5 binding,KLK7 zymogen act,Runt-SMMHC FRET
Cc1ccc2cc3c(NC(=O)c4ccco4)nn(C)c3nc2c1,17,23*,0,-1,27
CCN(CC)CCCNc1nc2cc(OC)c(OC)cc2c2nc(-c3ccccc3)nn12,1,50*,5,8,1
CCN(CC)c1ccc2cc(C(=O)NNC(=O)c3ccc(S(=O)(=O)N4CCCCC4)cc3)c(=O)oc2c1,66*,119*,?,0,63*
O=C(N/N=C/c1cc2c(cc1Br)OCO2)c1ccccn1,0,5,2,0,-1
COC(=O)C1Sc2[nH]c(=O)sc2C(c2ccc(Cl)cc2)C1C(=O)OC (configuration not stated),4,-2,0,0,5
COc1ccc(/C=C2\SC(=S)N(CCC(=O)NC3CCCC3)C2=O)cc1OC,/,-3,-27*,0,/
CC(NC(=O)OC(C)(C)C)C(=O)Oc1cc2oc(=O)cc(-c3ccccc3)c2cc1Cl (configuration not stated),19,1,4,/,79*
C[C@@H]1Cn2cnc(C(=O)N[C@@H](C)c3ccccc3)c2C(=O)N1,/,/,/,0,/
O=C(NCc1ccco1)c1cnn2c(C(F)F)cc(-c3ccccc3)nc12,6,32*,0,-1,21
CN(C)CCN1C(=O)C(O)=C(C(=O)c2cc3ccccc3o2)C1c1ccccn1 (configuration not stated),0,25*,2,/,-10
COc1ccc(-n2c(N)c(C(=O)NCC3CCCO3)c3nc4ccccc4nc32)c(OC)c1 (configuration not stated),44,52*,-7,-65,106*
COC(=O)[C@]12CCCCC=C1N(Cc1ccc3c(c1)OCO3)C(=O)[C@H](CC(=O)NCCC(C)C)C2,/,/,/,0,/
CCOc1cc(OCC)cc(C(=O)N2CCC[C@H]2C(=O)N2CCC[C@H]2C(=O)NCc2cccc(OC)c2)c1,/,/,/,-1,/
N#CCCN(C(=O)COC(=O)CCc1nc2ccccc2c(=O)[nH]1)c1ccccc1F,/,/,/,0,/
CCN(CC)c1nc2c(c(=O)[nH]c(=O)n2C)n1CCOc1ccccc1,/,3,-2,0,/
Cc1occc1-c1nnc(SC(C)C(=O)Nc2ccccc2F)o1 (configuration not stated),/,/,/,-1,/
CCCCn1nc(C(=O)N(C)C2CCCCC2)c2ccccc2c1=O,/,/,/,0,/
CN[C@@H](CO)C(=O)NC[C@H]1O[C@@H](n2cc(C)c(=O)[nH]c2=O)C[C@@H]1O,/,/,/,0,/
COc1cccc(-c2cn3nc4c(nc3n2)CCCC4)c1,-1,46*,-9,/,3
CN(C)S(=O)(=O)c1ccc(Cl)c(C(=O)OCC(=O)NNC(=O)c2cccs2)c1,/,/,/,0,/
CN(Cc1ccc(Cl)s1)C(=O)CN1C(=O)N(C)C2(CCCCC2)C1=O,/,/,/,0,/
CN(C)c1ccc(/C=C2\N=C(C(C)(C)C)OC2=O)cc1,/,2,-43*,2,/
CCOc1ccc(CCNC(=O)c2cc3ccsc3n2C)cc1OC,/,/,/,0,/
Brc1ccc(-c2ccc(/C=N/Nc3nc4ccccc4[nH]3)o2)cc1,26,64*,-1,-2,63

# High-throughput results: PubChem, several laboratories
